The target in series [1] is Voltage-gated inwardly rectifying potassium channel KCNH2 (Homo sapiens, UniProt Q12809). As to the kind of experiment: Inhibition of recombinant human ERG expressed in CHO cells by automated whole cell patch clamp Qpatch method. Type of series: cell-based. Background: The patch-clamp technique gives a direct electrical read-out from membranes.
A further series relates to Mus musculus. As to the kind of experiment: Toxicity in Balb/c nu/nu mouse xenografted with human HT-29 cells harboring PIK3CA P449T mutant assessed as survival at 7.5 mg/kg, po administered daily via gavage for 27 days measured post last dose. It is filed as organism-based. The following applies: in vivo, 648 h. The essentials:
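Balb/c nu/nu mice carrying HT-29 xenografts (PIK3CA P449T), dosed by daily oral gavage for 27 days starting when mean tumor size was about 240 mm³, alongside a vehicle group. Survival was recorded after the 27-day treatment. Body weight change was measured over time. n = 6 per group, mean ± SEM, Dunnett's multiple comparison test.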

The target in the next series is Cytochrome P450 2C9 (Homo sapiens, UniProt P11712). As to the kind of experiment: Inhibition of CYP2C9 in human liver microsomes using diclofenac as substrate pretreated for 5 mins followed by NADPH addition and measured after 10 mins by LC-MS analysis. Type of series: ADME.
Series [2] can be described thus: Apparent permeability across basolateral to apical side in human Caco2 cells measured after 90 mins by LC-MS/MS analysis. It is filed as ADME, cell-based. The following applies: Caco-2.
The nature of series [3]: Inhibition of PI3K in human PC3 cells assessed as reduction in AKT phosphorylation at Ser473 measured after 2 hrs by fluorescence assay. Type of series: cell-based. The following applies: PC-3, 2 h.
A short description of series [4]: Volume of distribution at steady state in CD1 mouse at 5 mg/kg, iv by LC-MS/MS analysis. To be noted: in vivo, read-out: Vdss. Type of series: ADME, organism-based.
A short description of series [5]: Cmax in CD1 mouse at 10 mg/kg, po administered via gavage by LC-MS/MS analysis. Also on record: dose 10 mg/kg, route oral. To be noted: in vivo. Type of series: ADME, organism-based.
Series [6] can be described thus: AUClast in CD1 mouse at 5 mg/kg, iv by LC-MS/MS analysis. Set-up: dose 5 mg/kg, time 0 - last, route intravenous. The following applies: in vivo. Type of series: ADME, organism-based.
Another series addresses Cytochrome P450 1A2 (Homo sapiens, UniProt P05177). In words: Inhibition of CYP1A2 in human liver microsomes using phenacetin as substrate pretreated for 5 mins followed by NADPH addition and measured after 10 mins by LC-MS analysis. It is filed as ADME.
The next series has as its target Cytochrome P450 3A4 (Homo sapiens, UniProt P08684). As to the kind of experiment: Inhibition of CYP3A4 in human liver microsomes using midazolam as substrate pretreated for 5 mins followed by NADPH addition and measured after 5 mins by LC-MS analysis. Type of series: ADME.

Molecules are shown by their SMILES. Some results are limits rather than exact numbers.

Cytochrome P450 2C9, sequence (P11712 whole entry): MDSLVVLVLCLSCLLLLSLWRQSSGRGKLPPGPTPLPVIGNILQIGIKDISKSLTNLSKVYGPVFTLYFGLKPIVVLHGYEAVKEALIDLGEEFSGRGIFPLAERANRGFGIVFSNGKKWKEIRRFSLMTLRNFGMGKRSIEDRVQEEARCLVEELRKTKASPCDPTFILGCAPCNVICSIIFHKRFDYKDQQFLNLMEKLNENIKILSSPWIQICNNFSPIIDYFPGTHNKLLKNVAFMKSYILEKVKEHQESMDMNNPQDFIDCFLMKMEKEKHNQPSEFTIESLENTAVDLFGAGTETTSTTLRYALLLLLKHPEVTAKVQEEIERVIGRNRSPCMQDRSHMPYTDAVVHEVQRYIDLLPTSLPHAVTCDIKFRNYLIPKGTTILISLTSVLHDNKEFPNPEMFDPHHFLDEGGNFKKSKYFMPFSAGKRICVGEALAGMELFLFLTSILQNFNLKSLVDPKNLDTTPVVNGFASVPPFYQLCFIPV
Voltage-gated inwardly rectifying potassium channel KCNH2, sequence (Q12809 whole entry): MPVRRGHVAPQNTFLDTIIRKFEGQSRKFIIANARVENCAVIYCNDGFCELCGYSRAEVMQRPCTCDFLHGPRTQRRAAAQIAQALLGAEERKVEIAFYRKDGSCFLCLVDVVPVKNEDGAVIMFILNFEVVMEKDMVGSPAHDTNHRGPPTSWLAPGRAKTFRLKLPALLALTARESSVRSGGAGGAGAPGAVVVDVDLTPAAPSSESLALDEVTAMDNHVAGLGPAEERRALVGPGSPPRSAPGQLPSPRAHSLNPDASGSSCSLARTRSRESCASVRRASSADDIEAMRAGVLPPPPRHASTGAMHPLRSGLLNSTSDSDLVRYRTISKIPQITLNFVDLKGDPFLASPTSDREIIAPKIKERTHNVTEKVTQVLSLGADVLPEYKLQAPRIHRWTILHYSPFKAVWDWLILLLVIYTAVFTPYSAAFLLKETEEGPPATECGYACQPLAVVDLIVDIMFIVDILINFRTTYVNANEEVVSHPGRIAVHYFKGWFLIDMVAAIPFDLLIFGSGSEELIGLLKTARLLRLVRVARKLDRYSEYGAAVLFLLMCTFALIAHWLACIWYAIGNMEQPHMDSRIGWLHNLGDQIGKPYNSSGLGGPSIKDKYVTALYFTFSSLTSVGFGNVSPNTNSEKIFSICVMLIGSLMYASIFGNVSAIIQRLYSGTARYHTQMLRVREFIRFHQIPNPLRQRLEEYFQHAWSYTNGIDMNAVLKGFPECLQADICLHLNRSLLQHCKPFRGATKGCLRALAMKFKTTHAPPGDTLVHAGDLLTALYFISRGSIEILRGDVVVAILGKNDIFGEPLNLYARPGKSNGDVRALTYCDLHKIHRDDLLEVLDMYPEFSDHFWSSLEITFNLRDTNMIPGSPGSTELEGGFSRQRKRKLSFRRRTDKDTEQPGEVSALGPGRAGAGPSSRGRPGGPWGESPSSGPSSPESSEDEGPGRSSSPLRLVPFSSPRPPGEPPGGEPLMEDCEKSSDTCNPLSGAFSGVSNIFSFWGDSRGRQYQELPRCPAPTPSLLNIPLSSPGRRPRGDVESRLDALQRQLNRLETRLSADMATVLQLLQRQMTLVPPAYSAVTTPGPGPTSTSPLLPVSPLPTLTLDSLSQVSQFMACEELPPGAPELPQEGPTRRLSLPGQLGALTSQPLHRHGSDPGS
Cytochrome P450 3A4, sequence (P08684 whole entry): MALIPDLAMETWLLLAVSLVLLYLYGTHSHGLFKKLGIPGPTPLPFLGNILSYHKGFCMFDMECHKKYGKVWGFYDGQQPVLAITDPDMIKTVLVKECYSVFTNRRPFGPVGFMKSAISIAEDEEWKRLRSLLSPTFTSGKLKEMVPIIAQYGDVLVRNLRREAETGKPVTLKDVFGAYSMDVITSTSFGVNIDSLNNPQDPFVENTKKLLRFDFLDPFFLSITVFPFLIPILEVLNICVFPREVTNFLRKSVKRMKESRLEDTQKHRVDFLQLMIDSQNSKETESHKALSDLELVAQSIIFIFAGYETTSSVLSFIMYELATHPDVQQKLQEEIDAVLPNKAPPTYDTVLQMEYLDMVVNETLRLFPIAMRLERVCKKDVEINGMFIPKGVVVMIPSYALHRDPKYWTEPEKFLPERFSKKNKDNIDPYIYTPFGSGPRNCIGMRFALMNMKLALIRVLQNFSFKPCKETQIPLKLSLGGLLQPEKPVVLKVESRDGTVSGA
Cytochrome P450 1A2, sequence (P05177 whole entry): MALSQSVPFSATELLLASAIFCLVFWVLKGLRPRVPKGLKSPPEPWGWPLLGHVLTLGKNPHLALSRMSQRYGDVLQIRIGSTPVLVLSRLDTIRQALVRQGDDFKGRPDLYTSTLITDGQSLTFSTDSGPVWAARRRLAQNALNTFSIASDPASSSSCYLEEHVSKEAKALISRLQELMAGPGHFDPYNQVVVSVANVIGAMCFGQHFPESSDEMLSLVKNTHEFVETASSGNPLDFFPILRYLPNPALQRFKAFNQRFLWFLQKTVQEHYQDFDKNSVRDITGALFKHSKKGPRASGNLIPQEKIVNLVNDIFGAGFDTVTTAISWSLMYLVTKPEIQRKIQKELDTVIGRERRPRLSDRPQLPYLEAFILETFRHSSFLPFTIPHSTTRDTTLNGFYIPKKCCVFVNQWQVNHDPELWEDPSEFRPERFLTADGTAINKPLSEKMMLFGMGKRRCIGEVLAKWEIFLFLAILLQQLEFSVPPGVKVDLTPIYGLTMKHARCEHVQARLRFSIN

One may read the IC50 as the concentration that gives 50% inhibition. In general, Papp B→A refers to the apparent permeability from the basolateral to the apical side of a cell layer. In general, Cmax refers to the maximum level reached in the sampled fluid or tissue. Usually AUC(0-t) stands for exposure summed from dosing to a finite time, without extrapolation to infinity. Low values mean low exposure, high ones high exposure. On to `C[C@H]1COCCN1c1nc(-c2cnc(N)cc2F)cc(C2(S(C)(=O)=O)CC2)n1`, for which the IC50 in [1] was over 30 µM; on Cytochrome P450 2C9 it was over 10 µM; in series [3], 0.196 µM; at Cytochrome P450 1A2 it was over 10 µM; at Cytochrome P450 3A4, over 10 µM. Further, the Activity result with Mus musculus was “Non-Toxic”. Also, the apparent permeability from basolateral to apical (Papp B→A) at 1.5 h in series [2] was over 10 ×10⁻⁶ cm/s. Moreover, the Vd in [4] was 1.4 L/kg. For the same compound, the Cmax in series [5] worked out at 2980 ng/mL. The compound further came in with an exposure AUC(0-t) in [6] of 5440 ng·h/mL.
